Drawing on ChEMBL document CHEMBL2021907, “Amyrisins A-C, O-prenylated flavonoids from Amyris madrensis” (J Nat Prod, 2012), this text covers Activity and IC50 for 4 compounds.

For one experiment, the species on record is Homo sapiens. Put plainly: Disruption of microtubules in human MDA-MB-435 after 1 hr by immunoblotting technique.
For experiment [1], the system named is PC-3. Kind of experiment: Cytotoxicity against human PC3 cells at 50 uM after 48 hrs by SRB assay. The format is functional, cell-based. The procedure, abridged:
(§1)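 SRB assay over 48 h, with a concentration range up to 50 μM, in cells pre-plated at set densities. PC-3 cells were grown in RPMI 1640 with 10% FBS and 50 µg/mL gentamicin. DU 145 cells were grown in Richter's IMEM with 10% FBS and 25 µg/mL gentamicin. The IC50 is the 50% growth-inhibition concentration, averaged over two independent triplicate experiments.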

The test system of another experiment is DU-145. Put plainly: Cytotoxicity against human DU145 cells after 48 hrs by SRB assay. The format is functional, cell-based. Particulars: DU-145, 48 h. The procedure, abridged:
as §1

Experiment [2] relates to PC-3. Kind of experiment: Cytotoxicity against human PC3 cells after 48 hrs by SRB assay. The note with it: PC-3, 48 h. Format: functional, cell-based. The procedure, abridged:
as §1

The test system of experiment [3] is PC-3. Put plainly: Effect on cell cycle distribution in human PC3 cells at 50 uM after 18 hrs by flow cytometry. The format is functional, cell-based.

Active and inactive are the calls of the source. The calls are words filed in the database; no cut-off is given here.

Turning to `COc1c(O)cc2oc(-c3ccc(OCC=C(C)C)cc3)cc(=O)c2c1O`, the result in the experiment listed under Homo sapiens and in the experiment with PC-3 [1] was inactive.
For `C=C(C)C(O)COc1ccc(-c2cc(=O)c3c(O)c(OC)c(O)cc3o2)cc1` (stereo unspecified) [AMYRISIN B], the result in the experiment listed under Homo sapiens was inactive. Moreover, the IC50 in the experiment on DU-145 and with PC-3 [2] was 17.5 µM throughout.
On to `COc1cc(-c2cc(=O)c3c(O)c(OC)c(O)cc3o2)ccc1OCC=C(C)C` [AMYRISIN C], for which the outcome in the experiment listed under Homo sapiens and with PC-3 [3] was inactive. Moreover, the IC50 with DU-145 and in the experiment on PC-3 [2] was 23 µM each time.
Consider `O=C1OC[C@@H]2Cc3cc4c(cc3[C@@H](c3ccc5c(c3)OCO5)[C@@H]12)OCO4` [POLYGAMAIN], for which, in the experiment filed under Homo sapiens, the outcome was Active. Moreover, in the experiment on PC-3 [2], the 50% inhibitory concentration (IC50) came to 0.0706 µM.
